Screens deposited in PubChem by several laboratories.
RAM inhibit: inhibitors of the yeast RAM network; inhibition, % at 50 µM; S. cerevisiae dse1pr::URA3 reporter, 5-FOA growth OD615, 2 d; analog-sensitive cbk1-as2 kinase mutant strain; hit rate 1.8% among 190,000; AID 868;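 active means inhibition above a set limit, 3 SD over mean compound inhibition, cut at about 8.4% in these data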;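 further: 0% = DMSO-only wells with no growth and 100% = 10 µM 1-NA-PP1 full growth; inhibition rescues growth on 5-FOA so higher OD means more RAM inhibition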
NPY2 pot ag: human NPY-Y2 potentiation or agonism, primary screen. cells expressing NPY-Y2, potentiator/agonist read-out. P49146. hit rate 0.45% among 220,000. activation, % at 3.6 µM; in the data active means activation above about 27%;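 further: cells stimulated with NPY near EC25 plus isoproterenol at EC100; 0% = vehicle plus submaximal agonist and 100% = vehicle plus saturating agonist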
Target sequence (P49146 whole entry, looked up): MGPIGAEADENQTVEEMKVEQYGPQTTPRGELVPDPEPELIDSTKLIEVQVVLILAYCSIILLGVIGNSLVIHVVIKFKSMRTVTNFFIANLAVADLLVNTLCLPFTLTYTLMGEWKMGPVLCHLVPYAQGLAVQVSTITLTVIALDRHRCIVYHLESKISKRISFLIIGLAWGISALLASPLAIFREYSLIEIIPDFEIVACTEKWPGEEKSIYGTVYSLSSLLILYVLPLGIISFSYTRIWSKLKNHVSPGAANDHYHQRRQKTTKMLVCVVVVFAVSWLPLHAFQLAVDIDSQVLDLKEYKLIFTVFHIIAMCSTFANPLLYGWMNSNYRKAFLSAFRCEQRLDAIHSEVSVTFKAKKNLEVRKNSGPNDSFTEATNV
NPY-Y1 antag: NPY-Y1 (human) receptor antagonism. P25929. HEK293-CNG Y1 cells, membrane potential fluorescence; NPY at EC95, then isoproterenol. inhibition, % at 3.6 µM. hit rate 1% among 200,000. AID 1040;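 active means inhibition above the campaign mean inhibition of all tested compounds plus 3 SD, cut at about 20% in these data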;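 further: 0% = DMSO wells given NPY plus isoproterenol and 100% = isoproterenol alone without NPY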
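Material: HEK293 cells with Y1 receptor plus CNG channel; times: compound incubation 1 h at room temperature, readout 45 min post-stimulation; signal: fluorescence, membrane potential probe; read-out basis: fluorescence ratio normalized to % inhibition between controls; benchmarks: full-block control isoproterenol-only wells, zero-block control NPY plus isoproterenol wells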
INS promoter inh: TRM-6 insulin promoter activity inhibition; TRM-6 cells, insulin promoter-eGFP reporter, imaging; reporter expression induced with tamoxifen; inhibition, % at 2 µM; hit rate 0.9% among 130,000; AID 1273;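 active means inhibition above the mean plus 3 SD, with well images judged a real hit on visual review, cut at about 60% in these data, passing the limit was not always enough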
NPY-Y2 antag: antagonists of human neuropeptide Y receptor Y2; P49146; inhibition, % at 2.7 µM; hit rate 0.99% among 140,000; NPY-Y2 expressing cells, antagonist mode; in the data active means inhibition above about 17%;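 further: 0% = vehicle with agonist challenge and 100% = reference antagonist with challenge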
NPY1 pot ag: potentiates or activates human NPY-Y1 receptor; P25929; NPY-Y1 expressing cells, potentiator/agonist activation; activation, % at 3.6 µM; hit rate 0.37% among 220,000; AID 1304; in the data active means activation above about 33%, passing the limit was not always enough;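 further: cells stimulated with NPY at EC10 then isoproterenol at EC100; 0% = low agonist plus stimulus and 100% = saturating agonist plus stimulus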
* hit, by the source's call; i = inactive; . = not tested or not shown; ! = not active in a repeat. Most compounds without a hit are left out; they make up all but 3.8% or so of the library.

SMILES	RAM inhibit	NPY2 pot ag	NPY-Y1 antag	INS promoter inh	NPY-Y2 antag	NPY1 pot ag
O=C(Nc1ccc([N+](=O)[O-])cn1)c1ccc2c(c1)OCO2	2.6	10.1	-6.5	.	.	3.0
COc1cc2[nH]c(=O)n(CCCCCC(=O)NCCc3c[nH]c4ccccc34)c(=O)c2cc1OC	1.3	-1.9	-4.6	66.7*	1.9	2.2
COc1cccc(C2CC(c3cccs3)=NN2S(C)(=O)=O)c1 (centres undefined)	1.4	11.0	8.5	-57.1	.	-5.9
COc1ccccc1C(=O)Nc1sc(C(=O)N2CCCC2)c(C)c1C#N	8.5*	0.7	-3.1	-21.4	.	-0.3
CN(Cc1ccccc1)C(=O)CSc1nc2ccccc2c(=O)n1Cc1ccco1	9.2*	17.3	0.1	.	8.1	23.7
Cc1cccc(-c2nc(=S)c3c(n2Cc2ccco2)CCCC3)c1	7.0	-1.4	24.9*	-32.1	21.9*	1.0
Cc1ccccc1OCC(=O)Nc1ccc2c(c1)Cc1ccccc1-2	3.6	-11.5	31.8*	-13.8	18.9*	-28.9
CS(=O)(=O)N(CC(O)CON=C1c2ccccc2-c2ccccc21)c1ccc(F)cc1 (centres undefined)	2.8	1.2	1.6	-6.2	-1.1	3.1
CC(=O)c1ccc(NC(=O)Nc2ccc(Br)cc2C)cc1	3.9	8.0	2.5	.	.	14.4
C=CCN(CC=C)C(=S)NCCc1ccc(OC)c(OC)c1	-0.1	13.0	-2.4	.	3.7	-6.3
O=C(CN1CCN(S(=O)(=O)c2ccccc2F)CC1)Nc1ccccc1C(=O)c1ccccc1	10.5*	-0.6	4.8	.	.	-4.0
CN(CC(=O)NC(=O)NCc1ccccc1)Cc1cccc(Cl)c1Cl	1.9	-5.1	12.9	-3.5	10.2	-11.0
O=C(Nc1cccc(S(=O)(=O)NC2=NCCCCC2)c1)c1cc(-c2ccccc2Cl)nc2ccccc12	11.2*	-3.3	-2.4	-40.0	0.5	2.7
Clc1ccc(Nc2ncn[nH]2)c(Cl)c1	-0.2	15.1	3.0	65.7*	.	-0.3
O=C(Nc1cc(Sc2ccccn2)cc([N+](=O)[O-])c1)c1cccc(F)c1	9.4*	8.6	-2.5	22.2	-1.7	8.2
CCOC(=O)Oc1ccc2oc(C)c(C(=O)OCCOC)c2c1	2.0	11.5	-1.5	0.0	2.2	-31.0
Cc1ccc(C)n1-c1ccc(C(=O)NCc2cccnc2)cc1	2.1	-1.9	4.0	-18.2	.	-1.9
CCCOc1ccc(/C(O)=C2/C(=O)C(=O)N(c3cc(C)on3)C2c2ccc(C(=O)OC)cc2)cc1 (centres undefined)	10.9*	-19.8	-5.5	33.3	0.9	-4.9
Cc1cccc(Sc2nc(-c3ccccc3)ccc2C#N)c1	10.6*	-44.9	14.5	.	10.2	-94.5
CC(Sc1nc(C(C)(C)C)cc(-c2ccccc2)c1C#N)C(=O)Nc1ccccc1 (centres undefined)	9.2*	-3.0	3.2	-25.0	1.9	-7.4
CCCCOc1ccc(C(=O)OCC(=O)Nc2cc(C)c(C)cc2[N+](=O)[O-])cc1	10.8*	-3.2	1.3	-24.3	4.0	-11.3
Cc1csc(SCC(=O)Nc2sccc2C(N)=O)n1	2.4	4.7	2.5	.	.	-13.1
COc1ccc(C2CC(c3cccs3)=NN2C(=O)CSc2nc3ccccc3o2)cc1 (centres undefined)	8.5*	-23.2	11.4	.	5.9	-24.3
CCCC(=O)NC(=S)Nc1ccc(Cl)cn1	0.6	-9.8	-1.6	83.3*	-1.0	17.7
CN(CC(O)CON=C1c2ccccc2-c2ccccc21)S(=O)(=O)c1ccc(Br)cc1 (centres undefined)	9.3*	-4.7	10.1	.	1.9	9.3
SMILES	RAM inhibit	NPY2 pot ag	NPY-Y1 antag	INS promoter inh	NPY-Y2 antag	NPY1 pot ag
COc1ccc(S(=O)(=O)NCc2ccccc2)cc1	-0.5	-5.5	4.7	-32.4	-1.2	-4.3
CC1(C)Oc2ccccc2OC1(O)c1ccc2ccccc2n1 (centres undefined)	-0.4	6.7	-2.3	.	0.1	-0.5
CCCSc1nsc(NC(=O)CCC)n1	-0.1	-14.4	2.1	0.0	.	-2.4
CCOc1ccc2nc(NCCCNS(=O)(=O)c3ccccc3)c(C#N)cc2c1	9.7*	-6.6	4.9	5.6	2.1	-35.3
COc1ccc(C(=O)N2CCOC2CNC(=O)C(=O)NCc2ccc(Cl)cc2)cc1 (centres undefined)	3.2	-4.0	2.3	-177.8	.	-9.7
CCOC(=O)C(C)/C(C)=N\Nc1ccc([N+](=O)[O-])cc1[N+](=O)[O-] (centres undefined)	-1.6	-14.9	8.2	.	.	14.2
Cc1ccc(-n2nnnc2SCc2nnc(-c3ccccc3Br)o2)cc1	10.1*	-4.3	3.4	.	7.2	-5.6
O=C(O/N=C/C1=C(Cl)c2ccccc2CC1)c1ccc(F)cc1	9.5*	-7.6	-4.7	32.1	-2.2	-2.1
CC1=C(C(=O)NCCN2CCN(C)CC2)C2(CCC(C)CC2)OC1=O (centres undefined)	-0.1	47.5*	-0.1	7.7	-1.8	-7.7
O=C(NCCC(=O)N1CCOCCOCCOCCOCC1)OCc1ccccc1	.	-3.3	.	.	.	5.6
CCS(=O)(=O)N1Cc2ccccc2CC1C(=O)Nc1nc2ccc(C)cc2s1 (centres undefined)	-0.3	30.8*	-8.9	-69.2	-4.4	46.2*
CCSc1nc(-c2ccc(OC)cc2)ccc1C#N	8.7*	-14.3	12.7	13.2	4.9	-43.1
c1ccc2[nH]c(-c3ccnc4ccccc34)nc2c1	1.2	6.9	-9.7	85.7*!	3.4	5.7
CCOC(=O)CNc1c(-c2ccccc2)nc2ccc(Cl)cn12	0.9	-11.9	1.1	51.3	-0.8	5.4
Cc1ccc(S(=O)(=O)N2CCN(C(=O)c3ccc([N+](=O)[O-])cc3)C2)cc1	0.3	-3.3	0.9	-128.6	.	8.9
O=C(NC(Cc1c[nH]c2ccccc12)C(=O)O)/C(=C\c1ccc2c(c1)OCO2)NC(=O)c1ccccc1 (centres undefined)	.	-8.7	.	.	.	-19.6
O=C(CCCCCn1c(SCC(=O)c2ccccc2)nc2ccccc2c1=O)NCc1ccco1	7.7	-15.2	9.9	16.7	9.9	-11.7
CCOC(=O)C1=C(CSc2nc(-c3ccccc3)ccc2C#N)OC(N)=C(C#N)C1c1cccnc1 (centres undefined)	2.5	-5.8	-0.3	-88.6	13.3	8.5
Cc1ccc(CN2CCN(Cc3ccc(-n4cccn4)cc3C)CC2CCO)cc1 (centres undefined)	2.2	-33.1	5.1	.	.	-23.0
CCOC(=O)C1(CC2CC2)CCN(S(=O)(=O)C[C@]23CC[C@H](CC2=O)C3(C)C)CC1	-0.3	0.8	0.7	.	.	-14.1
Cc1c(C(=O)Oc2cccc3ccccc23)cnn1-c1ccccc1	8.6*	3.5	-1.2	1.4	18.1*	-21.7
Cc1ccc(SCC(=O)NCCC2=CCCCC2)cc1	2.3	-6.6	5.0	19.4	6.5	-29.6
COC(=O)c1ccc(NC(=S)N2CCN(Cc3ccccc3OC)CC2)cc1	1.5	9.5	0.9	.	.	12.3
CCC(=O)N(CCC(c1ccco1)c1ccccc1OC)Cc1cccs1 (centres undefined)	3.4	0.5	25.1*	21.4	22.1*	-3.0
